Columns and labels:
[1] = Adrenal/Tissue ratio calculated from percent dose per gram of tissue determined after 1 day intravenous administration from lung; type: functional
Outline: (§1)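 Female Fischer 344 rats (160–180 g), fed ad libitum. Steroid dissolved in EtOH, formulated in Tween 80–EtOH–saline, 5–10 μCi in 1 mL given into a lateral tail vein under light Et₂O anesthesia. Organs removed 1 day post-injection, rinsed, blotted, weighed and gamma counted, 3 rats per time point. Ratios taken from adrenal vs tissue % dose/g.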

[2] = Adrenal/Tissue ratio calculated from percent dose per gram of tissue determined after 1 day intravenous administration from ovaries; type: functional; outline: as §1
[3] = Adrenal/Tissue ratio calculated from percent dose per gram of tissue determined after 1 day intravenous administration from pancreas; type: functional
Outline: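 Female Fischer 344 rats (160–180 g), food and water ad libitum, lightly anaesthetized with Et2O. [75Se]-labelled steroid was given in Tween 80–EtOH–saline, 5–10 μCi, by lateral tail-vein injection. Rats were killed by decapitation under Et2O; organs were rinsed, blotted, weighed and gamma-counted. Adrenal/tissue ratio is from % dose/g, mean of three rats per time point.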

[4] = Adrenal/Tissue ratio calculated from percent dose per gram of tissue determined after 1 day intravenous administration from spleen; type: functional; outline: as §1
[5] = Adrenal/Tissue ratio calculated from percent dose per gram of tissue determined after 1 day intravenous administration from blood; type: functional; outline: as §1
[6] = Adrenal/Tissue ratio calculated from percent dose per gram of tissue determined after 1 day intravenous administration from kidney; type: functional; outline: as §1
[7] = Adrenal/Tissue ratio calculated from percent dose per gram of tissue determined after 1 day intravenous administration from liver; type: functional; outline: as §1
Homo sapiens [8] = organism: Homo sapiens; test: Adsorbed radiation dose value was calculated to human adrenal; type: functional
Outline: (§2)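 Human absorbed radiation dose estimated by the standard MIRD method from rat tissue distribution (% dose/g, 1 h–21 days) and excretion data. Excretion came from three individually caged female rats, with urine and feces collected daily over 21 days.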

Homo sapiens [9] = organism: Homo sapiens; test: Adsorbed radiation dose value was calculated to human kidney; type: functional; outline: as §2
Homo sapiens [10] = organism: Homo sapiens; test: Adsorbed radiation dose value was calculated to human liver; type: functional; outline: as §2
Homo sapiens [11] = organism: Homo sapiens; test: Adsorbed radiation dose value was calculated to human lungs; type: functional; outline: as §2
Homo sapiens [12] = organism: Homo sapiens; test: Adsorbed radiation dose value was calculated to human ovaries; type: functional, Female gonad; outline: as §2
Homo sapiens [13] = organism: Homo sapiens; test: Adsorbed radiation dose value was calculated to human pancreas; type: functional; outline: as §2
Homo sapiens [14] = organism: Homo sapiens; test: Adsorbed radiation dose value was calculated to human spleen; type: functional; outline: as §2
Homo sapiens [15] = organism: Homo sapiens; test: Adsorbed radiation dose value was calculated to human total body; type: functional; outline: as §2
Homo sapiens [16] = organism: Homo sapiens; test: Adsorbed radiation dose value was calculated to human small intestine; type: functional; outline: as §2

| SMILES | Ratio [1] | Ratio [2] | Ratio [3] | Ratio [4] | Ratio [5] | Ratio [6] | Ratio [7] | Dose (Homo sapiens [8]) [rd mCi-1] | Dose (Homo sapiens [9]) [rd mCi-1] | Dose (Homo sapiens [10]) [rd mCi-1] | Dose (Homo sapiens [11]) [rd mCi-1] | Dose (Homo sapiens [12]) [rd mCi-1] | Dose (Homo sapiens [13]) [rd mCi-1] | Dose (Homo sapiens [14]) [rd mCi-1] | Dose (Homo sapiens [15]) [rd mCi-1] | Dose (Homo sapiens [16]) [rd mCi-1] |
| --- | --- | --- | --- | --- | --- | --- | --- | --- | --- | --- | --- | --- | --- | --- | --- | --- |
| CC(C)[Te]CCCC(C)C1CCC2C3CC=C4CC(O)CCC4(C)C3CCC12C (stereo unspecified) | 18.7 | 4.9 | 122 | 14 | 54.8 | 56.2 | 27.1 | – | – | – | – | – | – | – | – | – |
| CC(C)[73Se]CCC[C@H](C)[C@H]1CC[C@H]2[C@@H]3CC=C4C[C@@H](O)CC[C@]4(C)[C@H]3CC[C@]12C | – | – | – | – | – | – | – | 1.6 | 0.67 | 1.7 | 1.7 | 1.2 | 0.5 | 1.9 | 0.24 | 0.64 |

— ChEMBL document CHEMBL1122384, “Synthesis and evaluation of 24-(isopropyl[75Se]seleno)chol-5-en-3 beta-ol” (J Med Chem, 1983)
